# Measured values: ChEMBL document CHEMBL1153426, “A structure-based approach to ligand discovery for 2C-methyl-D-erythritol-2,4-cyclodiphosphate synthase: a target for antimicrobial therapy” (J Med Chem, 2009)
# Test: Binding affinity to Escherichia coli BL21 (DE3) IspF at 10 degC in pH 7 sodium phosphate buffer by SPR binding assay; call rule not given here
# Outline: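 Recombinant E. coli IspF expressed in BL21(DE3), >95% pure, amine-coupled to CM5 chip at ~100 μg/mL in 10 mM acetate pH 5.5 (4500–5500 RU). Ligands 0.1 μM–10 mM in 50 mM sodium phosphate pH 7, 2 mM MgCl, 30 μL/min, 10 °C; triplicate injections, blank-subtracted.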
SMILES,Kd,Kd (read-out: Kd) [mM]
NC(=O)CSc1cc(N)nc(N)n1,Not Active,–
Nc1nnc(-c2nonc2N)o1,Not Active,–
O=C(O)CCCC(=O)Nc1ccc2c(c1)OCO2,Not Active,–
Nc1ccn([C@H]2O[C@@H](CO)[C@H]3OP(=O)(O)O[C@H]32)c(=O)n1 (mixture of isomers),–,20.5
